These results are taken from ChEMBL document CHEMBL1151702, “Using an aryl phenanthroimidazole moiety as a conjugated flexible intercalator to improve the hybridization efficiency of a triplex-forming oligonucleotide” (Bioorg Med Chem, 2008).

By Tm is commonly meant the temperature at the midpoint of the melting transition.

Common to all, as to type: nucleic-acid assay
Experiment [1] has as its system Nucleic Acid. In words: Binding affinity to synthetic oligonucleotide ON19 at 1.0 uM at pH 6.0 by thermal denaturation study. In outline: (§1)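 Duplex melting: complementary strands at 1.0 µM each in 20 mM sodium cacodylate, 100 mM NaCl, 10 mM MgCl₂, at the pH of the line. Annealed at 80 °C for 5 min, then cooled to 5 °C and held 30 min. UV absorbance read at 260 nm with heating at 1.0 °C/min; Tm is the maximum of the first-derivative curve.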

The test system of experiment [2] is Nucleic Acid. In words: Binding affinity to synthetic oligonucleotide ON20 at 1.0 uM at pH 7.0 by thermal denaturation study. The procedure, abridged: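 DNA/RNA antiparallel duplex: each strand at 1.0 µM in 10 mM sodium phosphate, 140 mM NaCl, 1 mM EDTA, pH 7.0. Heated to 80 °C for 5 min, cooled to 5 °C and held 30 min. Absorbance followed at 260 nm during a 1.0 °C/min temperature ramp; Tm is the first-derivative maximum.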

Experiment [3] concerns Nucleic Acid. Put plainly: Binding affinity to synthetic oligonucleotide ON18 at 1.0 uM at pH 6.0 by thermal denaturation study. In outline:
as §1

In experiment [4] the test system is Nucleic Acid. In words: Binding affinity to synthetic double stranded DNA D1 at 1.5 uM at pH 7.2 by thermal denaturation study. In outline:
(§2)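 Parallel triplex melting: target duplex assembled from strands at 1.0 µM each, TFO third strand added at 1.5 µM. Buffer 20 mM sodium cacodylate, 100 mM NaCl, 10 mM MgCl₂, at the pH of the line. Samples heated to 80 °C for 5 min, cooled to 5 °C and held 30 min. Absorbance read at 260 nm while heating at 1.0 °C/min; Tm taken as the first-derivative maximum.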

In experiment [5] the test system is Nucleic Acid. Put plainly: Binding affinity to synthetic double stranded DNA D1 at 1.5 uM at pH 6.0 by thermal denaturation study. In outline:
as §2

In experiment [6] the test system is Nucleic Acid. Put plainly: Binding affinity to synthetic oligonucleotide ON19 at 1.0 uM at pH 7.2 by thermal denaturation study. In outline: as §1

For the compound `Cc1cn([C@H]2C[C@H](OP(=O)(O)OC[C@H]3O[C@@H](n4cc(C)c(=O)[nH]c4=O)C[C@@H]3OP(=O)(O)OC[C@H]3O[C@@H](n4cc(C)c(=O)[nH]c4=O)C[C@@H]3OP(=O)(O)OC[C@H]3O[C@@H](n4ccc(N)nc4=O)C[C@@H]3OP(=O)(O)OC[C@H]3O[C@@H](n4cc(C)c(=O)[nH]c4=O)C[C@@H]3OP(=O)(O)OC[C@H]3O[C@@H](n4cc(C)c(=O)[nH]c4=O)C[C@@H]3OP(=O)(O)OC[C@H]3O[C@@H](n4cc(C)c(=O)[nH]c4=O)C[C@@H]3O[PH](O)(O)OC[C@H]3O[C@@H](n4cc(C)c(=O)[nH]c4=O)C[C@@H]3OP(=O)(O)OC[C@H]3O[C@@H](n4cc(C)c(=O)[nH]c4=O)C[C@@H]3OP(=O)(O)OC[C@H]3O[C@@H](n4cc(C)c(=O)[nH]c4=O)C[C@@H]3OP(=O)(O)O[C@H](CO)CCOc3ccc(-c4nc5c6ccccc6c6ccccc6c5[nH]4)cc3)[C@@H](COP(=O)(O)O[C@H]3C[C@H](n4ccc(N)nc4=O)O[C@@H]3COP(=O)(O)O[C@H]3C[C@H](n4ccc(N)nc4=O)O[C@@H]3COP(=O)(O)O[C@H]3C[C@H](n4ccc(N)nc4=O)O[C@@H]3COP(=O)(O)O[C@H]3C[C@H](n4ccc(N)nc4=O)O[C@@H]3CO)O2)c(=O)[nH]c1=O`, the melting temperature (Tm) was determined as 54 °C in the experiment on Nucleic Acid [1]; 55.5 °C with Nucleic Acid [2]; 31.5 °C in the experiment with Nucleic Acid [3]; 20 °C in the experiment on Nucleic Acid [4]; 43.5 °C in the experiment on Nucleic Acid [5]; 54 °C with Nucleic Acid [6].

On to `Cc1cn([C@H]2C[C@H](OP(=O)(O)OC[C@H]3O[C@@H](n4cc(C)c(=O)[nH]c4=O)C[C@@H]3OP(=O)(O)OC[C@H]3O[C@@H](n4cc(C)c(=O)[nH]c4=O)C[C@@H]3O[PH](O)(O)OC[C@H]3O[C@@H](n4cc(C)c(=O)[nH]c4=O)C[C@@H]3OP(=O)(O)OC[C@H]3O[C@@H](n4cc(C)c(=O)[nH]c4=O)C[C@@H]3OP(=O)(O)OC[C@H]3O[C@@H](n4cc(C)c(=O)[nH]c4=O)C[C@@H]3O)[C@@H](COC[C@@H](COCc3ccc(C#Cc4ccc5ccc6cccc7ccc4c5c67)cc3)OP(=O)(O)O[C@H]3C[C@H](n4ccc(N)nc4=O)O[C@@H]3COP(=O)(O)O[C@H]3C[C@H](n4cc(C)c(=O)[nH]c4=O)O[C@@H]3COP(=O)(O)O[C@H]3C[C@H](n4cc(C)c(=O)[nH]c4=O)O[C@@H]3COP(=O)(O)O[C@H]3C[C@H](n4cc(C)c(=O)[nH]c4=O)O[C@@H]3COP(=O)(O)O[C@H]3C[C@H](n4ccc(N)nc4=O)O[C@@H]3COP(=O)(O)O[C@H]3C[C@H](n4ccc(N)nc4=O)O[C@@H]3COP(=O)(O)O[C@H]3C[C@H](n4ccc(N)nc4=O)O[C@@H]3COP(=O)(O)O[C@H]3C[C@H](n4ccc(N)nc4=O)O[C@@H]3CO)O2)c(=O)[nH]c1=O`, for which the midpoint of thermal melting (Tm) turned out to be 44.5 °C in the experiment on Nucleic Acid [1], 30 °C in the experiment on Nucleic Acid [3], 21.5 °C with Nucleic Acid [4] and 39.5 °C in the experiment on Nucleic Acid [5].

In the case of `Cc1cn([C@H]2C[C@H](OP(=O)(O)OC[C@H]3O[C@@H](n4cc(C)c(=O)[nH]c4=O)C[C@@H]3OP(=O)(O)OC[C@H]3O[C@@H](n4cc(C)c(=O)[nH]c4=O)C[C@@H]3O[PH](O)(O)OC[C@H]3O[C@@H](n4cc(C)c(=O)[nH]c4=O)C[C@@H]3OP(=O)(O)OC[C@H]3O[C@@H](n4cc(C)c(=O)[nH]c4=O)C[C@@H]3OP(=O)(O)OC[C@H]3O[C@@H](n4cc(C)c(=O)[nH]c4=O)C[C@@H]3O)[C@@H](COC[C@@H](CCOc3ccc(-c4nc5c6ccccc6c6ccccc6c5[nH]4)cc3)OP(=O)(O)O[C@H]3C[C@H](n4ccc(N)nc4=O)O[C@@H]3COP(=O)(O)O[C@H]3C[C@H](n4cc(C)c(=O)[nH]c4=O)O[C@@H]3COP(=O)(O)O[C@H]3C[C@H](n4cc(C)c(=O)[nH]c4=O)O[C@@H]3COP(=O)(O)O[C@H]3C[C@H](n4cc(C)c(=O)[nH]c4=O)O[C@@H]3COP(=O)(O)O[C@H]3C[C@H](n4ccc(N)nc4=O)O[C@@H]3COP(=O)(O)O[C@H]3C[C@H](n4ccc(N)nc4=O)O[C@@H]3COP(=O)(O)O[C@H]3C[C@H](n4ccc(N)nc4=O)O[C@@H]3COP(=O)(O)O[C@H]3C[C@H](n4ccc(N)nc4=O)O[C@@H]3CO)O2)c(=O)[nH]c1=O`, the Tm came to 51 °C in the experiment with Nucleic Acid [1]; 51 °C in the experiment on Nucleic Acid [2]; 34.5 °C in the experiment on Nucleic Acid [3]; 25 °C in the experiment on Nucleic Acid [4]; 43.5 °C in the experiment on Nucleic Acid [5]; 50.5 °C in the experiment on Nucleic Acid [6].

With `Cc1cn([C@H]2C[C@H](OP(=O)(O)OC[C@H]3O[C@@H](n4ccc(N)nc4=O)C[C@@H]3OP(=O)(O)OC[C@H]3O[C@@H](n4cc(C)c(=O)[nH]c4=O)C[C@@H]3OP(=O)(O)O[C@@H](COCc3ccc(C#Cc4ccc5ccc6cccc7ccc4c5c67)cc3)COC[C@H]3O[C@@H](n4cc(C)c(=O)[nH]c4=O)C[C@@H]3OP(=O)(O)OC[C@H]3O[C@@H](n4cc(C)c(=O)[nH]c4=O)C[C@@H]3O[PH](O)(O)OC[C@H]3O[C@@H](n4cc(C)c(=O)[nH]c4=O)C[C@@H]3OP(=O)(O)OC[C@H]3O[C@@H](n4cc(C)c(=O)[nH]c4=O)C[C@@H]3OP(=O)(O)OC[C@H]3O[C@@H](n4cc(C)c(=O)[nH]c4=O)C[C@@H]3O)[C@@H](COC[C@H](COCc3ccc(C#Cc4ccc5ccc6cccc7ccc4c5c67)cc3)OP(=O)(O)O[C@H]3C[C@H](n4cc(C)c(=O)[nH]c4=O)O[C@@H]3COP(=O)(O)O[C@H]3C[C@H](n4cc(C)c(=O)[nH]c4=O)O[C@@H]3COP(=O)(O)O[C@H]3C[C@H](n4ccc(N)nc4=O)O[C@@H]3COP(=O)(O)O[C@H]3C[C@H](n4ccc(N)nc4=O)O[C@@H]3COP(=O)(O)O[C@H]3C[C@H](n4ccc(N)nc4=O)O[C@@H]3COP(=O)(O)O[C@H]3C[C@H](n4ccc(N)nc4=O)O[C@@H]3CO)O2)c(=O)[nH]c1=O`, the melting temperature (Tm) in the experiment on Nucleic Acid [1] worked out at 41 °C; in the experiment with Nucleic Acid [3], 38 °C; in the experiment on Nucleic Acid [4], 43 °C; with Nucleic Acid [5] it was 56.5 °C; with Nucleic Acid [6] it was 38 °C.

Turning to `Cc1cn([C@H]2C[C@H](OP(=O)(O)OC[C@H]3O[C@@H](n4cc(C)c(=O)[nH]c4=O)C[C@@H]3OP(=O)(O)OC[C@H]3O[C@@H](n4cc(C)c(=O)[nH]c4=O)C[C@@H]3OP(=O)(O)OC[C@H]3O[C@@H](n4ccc(N)nc4=O)C[C@@H]3OP(=O)(O)OC[C@H]3O[C@@H](n4cc(C)c(=O)[nH]c4=O)C[C@@H]3OP(=O)(O)OC[C@H]3O[C@@H](n4cc(C)c(=O)[nH]c4=O)C[C@@H]3OP(=O)(O)OC[C@H]3O[C@@H](n4cc(C)c(=O)[nH]c4=O)C[C@@H]3O[PH](O)(O)OC[C@H]3O[C@@H](n4cc(C)c(=O)[nH]c4=O)C[C@@H]3OP(=O)(O)OC[C@H]3O[C@@H](n4cc(C)c(=O)[nH]c4=O)C[C@@H]3OP(=O)(O)OC[C@H]3O[C@@H](n4cc(C)c(=O)[nH]c4=O)C[C@@H]3O)[C@@H](COP(=O)(O)O[C@H]3C[C@H](n4ccc(N)nc4=O)O[C@@H]3COP(=O)(O)O[C@H]3C[C@H](n4ccc(N)nc4=O)O[C@@H]3COP(=O)(O)O[C@H]3C[C@H](n4ccc(N)nc4=O)O[C@@H]3COP(=O)(O)O[C@H]3C[C@H](n4ccc(N)nc4=O)O[C@@H]3COP(=O)(O)O[C@H](CO)COCc3ccc(C#Cc4ccc5ccc6cccc7ccc4c5c67)cc3)O2)c(=O)[nH]c1=O`, the Tm came out at 53 °C in the experiment on Nucleic Acid [1]; 36 °C in the experiment with Nucleic Acid [3]; 20.5 °C in the experiment with Nucleic Acid [4]; 44.5 °C with Nucleic Acid [5]; 52 °C with Nucleic Acid [6].

In the case of `Cc1cn([C@H]2C[C@H](OP(=O)(O)OC[C@H]3O[C@@H](n4cc(C)c(=O)[nH]c4=O)C[C@@H]3OP(=O)(O)OC[C@H]3O[C@@H](n4cc(C)c(=O)[nH]c4=O)C[C@@H]3O[PH](O)(O)OC[C@H]3O[C@@H](n4cc(C)c(=O)[nH]c4=O)C[C@@H]3OP(=O)(O)OC[C@H]3O[C@@H](n4cc(C)c(=O)[nH]c4=O)C[C@@H]3OP(=O)(O)OC[C@H]3O[C@@H](n4cc(C)c(=O)[nH]c4=O)C[C@@H]3O)[C@@H](COC[C@@H](CCOc3ccc(-c4ncc[nH]4)c4ccccc34)OP(=O)(O)O[C@H]3C[C@H](n4ccc(N)nc4=O)O[C@@H]3COP(=O)(O)O[C@H]3C[C@H](n4cc(C)c(=O)[nH]c4=O)O[C@@H]3COP(=O)(O)O[C@H]3C[C@H](n4cc(C)c(=O)[nH]c4=O)O[C@@H]3COP(=O)(O)O[C@H]3C[C@H](n4cc(C)c(=O)[nH]c4=O)O[C@@H]3COP(=O)(O)O[C@H]3C[C@H](n4ccc(N)nc4=O)O[C@@H]3COP(=O)(O)O[C@H]3C[C@H](n4ccc(N)nc4=O)O[C@@H]3COP(=O)(O)O[C@H]3C[C@H](n4ccc(N)nc4=O)O[C@@H]3COP(=O)(O)O[C@H]3C[C@H](n4ccc(N)nc4=O)O[C@@H]3CO)O2)c(=O)[nH]c1=O`, in the experiment with Nucleic Acid [5], the midpoint of thermal melting (Tm) came out at 13.5 °C.
